Data as given in ChEMBL document CHEMBL4130485, “Inhibitors of Yellow Fever Virus replication based on 1,3,5-triphenyl-4,5-dihydropyrazole scaffold: Design, synthesis and antiviral evaluation” (Eur J Med Chem, 2017).

Experiments:
West Nile virus = experiment: Antiviral activity against West Nile virus clinical isolate infected in golden hamster BHK21 cells assessed as protection against virus-induced cytopathic effect after 3 to 4 days by MTT assay; type: functional, organism-based; details: BHK-21
Method in brief: (§1)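 BHK-21 cells (MDBK for BVDV) seeded at 5×10^4 (BHK) or 3×10^4 (MDBK) cells/well and grown overnight to confluence. Infected at m.o.i. 0.01 in maintenance MEM-Earle with 0.5% inactivated FBS. Serial compound dilutions added 2 h later (final 100, 20, 4, 0.8 µM; DMSO ≤0.1%). Viability read by MTT after 3–4 days at 37 °C. EC50 obtained by linear regression against untreated controls; mean of three determinations.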

[1] = system: Mammalian orthoreovirus 1; experiment: Antiviral activity against Reovirus 1 infected in golden hamster BHK21 cells assessed as protection against virus-induced cytopathic effect after 3 to 4 days by MTT assay; type: functional, organism-based; details: Mammalian orthoreovirus 1, BHK-21; method in brief: as §1
Vaccinia virus = experiment: Antiviral activity against Vaccinia virus Lister ATCC VR 1549 infected in African green monkey Vero 76 cells assessed as protection against virus-induced cytopathic effect after 3 days by crystal violet staining-based plaque reduction assay; type: functional, organism-based; details: Orthopoxvirus vaccinia, ATCC VR 1549, Vero 76, 72 h
Human orthopneumovirus = experiment: Antiviral activity against Human respiratory syncytial virus A2 ATCC VR 1540 infected in African green monkey Vero 76 cells assessed as protection against virus-induced cytopathic effect after 5 days by crystal violet staining-based plaque reduction assay; type: functional, organism-based; details: ATCC VR 1540, Vero 76, 120 h
[2] = Cytotoxicity against human MT4 cells assessed as decrease in cell viability after 96 hrs by MTT assay; type: cell-based
Method in brief: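 Exponentially growing MT-4 cells seeded at 1×10^5 cells/mL in RPMI-1640 with 10% FBS and incubated with serial compound dilutions at 37 °C, 5% CO2. Viability read by MTT after 96 h. CC50 by linear regression versus untreated controls.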

[3] = Cytotoxicity against golden hamster BHK21 cells assessed as decrease in cell viability after 72 hrs by MTT assay; type: cell-based, Mesocricetus auratus, BHK-21
Method in brief: (§2)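 Uninfected MDBK (6×10^5 cells/mL, 10% horse serum) or BHK (1×10^6 cells/mL, 10% FBS) cells in MEM-Earle with serial compound dilutions at 37 °C, 5% CO2, run in parallel with the antiviral assays. Viability read by MTT after 72 h. CC50 by linear regression; mean of three determinations.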

Enterovirus C = experiment: Antiviral activity against Enterovirus C Sabin […] infected in African green monkey Vero 76 cells assessed as protection against virus-induced cytopathic effect after 2 days by crystal violet staining-based plaque reduction assay; type: functional, organism-based; details: Vero 76, 48 h
Yellow fever virus [4] = experiment: Potency index, ratio of azauridine EC50 to compound EC50 for Yellow fever virus 17D vaccine (Stamaril Pasteur J07B01); type: functional
[5] = system: Vesicular stomatitis Indiana virus; experiment: Antiviral activity against Vesicular stomatitis virus Indiana ATCC VR 158 infected in African green monkey Vero 76 cells assessed as protection against virus-induced cytopathic effect after 2 days by crystal violet staining-based plaque reduction assay; type: functional, organism-based; details: ATCC VR 158, Vero 76, 48 h
[6] = Selectivity index, ratio of CC50 for golden hamster BHK21 cells to EC50 for Yellow fever virus 17D; type: toxicity; details: read-out: Ratio CC50/EC50
Method in brief: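 Selectivity index calculated as BHK-21 CC50 divided by YFV EC50, both from MTT assays.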

[7] = system: Human immunodeficiency virus 1; experiment: Antiviral activity against HIV1 3B infected in human MT4 cells assessed as protection against virus-induced cytopathic effect after 4 days by MTT assay; type: functional, organism-based; details: Human immunodeficiency virus 1, 3B, MT4, 96 h
Method in brief: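 MT-4 cells (1×10^4/well) in RPMI with serial compound dilutions, infected with 100 CCID50 HIV-1 (m.o.i. 0.01). Viability read by MTT after 4 days at 37 °C. EC50 for 50% protection from cytopathicity obtained by linear regression versus untreated controls; mean of three determinations.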

Human alphaherpesvirus 1 = experiment: Antiviral activity against Human herpesvirus 1 KOS ATCC VR 1493 infected in African green monkey Vero 76 cells assessed as protection against virus-induced cytopathic effect after 3 days by crystal violet staining-based plaque reduction assay; type: functional, organism-based; details: Human alphaherpesvirus 1, KOS, Vero 76, 72 h
[8] = system: Bovine viral diarrhea virus 1; experiment: Antiviral activity against Bovine viral diarrhea virus NADL ATCC VR 534 infected in bovine MDBK cells assessed as protection against virus-induced cytopathic effect after 3 to 4 days by MTT assay; type: functional, organism-based, Bovine viral diarrhea virus 1-NADL; details: Bovine viral diarrhea virus isolates and strains, ATCC VR 534, MDBK; method in brief: as §1
dengue virus type 2 = experiment: Antiviral activity against Dengue virus type 2 clinical isolate infected in golden hamster BHK21 cells assessed as protection against virus-induced cytopathic effect after 3 to 4 days by MTT assay; type: functional, organism-based; details: BHK-21; method in brief: as §1
Yellow fever virus [9] = experiment: Antiviral activity against Yellow fever virus 17D vaccine (Stamaril Pasteur J07B01) infected in golden hamster BHK21 cells assessed as protection against virus-induced cytopathic effect after 3 to 4 days by MTT assay; type: functional, organism-based; details: BHK-21; method in brief: as §1
[10] = Antiviral activity against Human enterovirus B Faulkner ATCC VR 185 infected in African green monkey Vero 76 cells assessed as protection against virus-induced cytopathic effect after 3 days by crystal violet staining-based plaque reduction assay; type: functional, cell-based; details: Faulkner ATCC VR 185, Vero 76, 72 h
[11] = Cytotoxicity against bovine MDBK cells assessed as decrease in cell viability after 72 hrs by MTT assay; type: cell-based, Bos taurus; details: cattle; method in brief: as §2
[12] = Cytotoxicity against African green monkey Vero 76 cells assessed as decrease in cell viability after 48 to 96 hrs by MTT assay; type: cell-based; details: chlorocebus sabaeus
Method in brief: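 Vero 76 cells seeded at 5×10^5 cells/mL in D-MEM with 10% FBS and incubated with serial compound dilutions at 37 °C, 5% CO2. Viability read by MTT after 48–96 h. CC50 by linear regression versus untreated controls.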

[13] = Selectivity index, ratio of CC50 for bovine MDBK cells to EC50 for Bovine viral diarrhea virus NADL ATCC VR 534; type: toxicity; details: cattle, read-out: Ratio CC50/EC50
Method in brief: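 Selectivity index calculated as MDBK CC50 divided by BVDV EC50, both by MTT.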

[14] = Selectivity index, ratio of CC50 for African green monkey Vero 76 cells to EC50 for Human coxsackievirus B5 Faulkner; type: toxicity; details: read-out: Ratio CC50/EC50
Method in brief: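 Selectivity index calculated as Vero 76 CC50 (MTT) divided by CVB-5 plaque-reduction EC50.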

[15] = Cytotoxicity against African green monkey Vero 76 cells assessed as decrease in cell viability after 5 days by MTT assay; type: cell-based; details: chlorocebus sabaeus

Compound	EC50 (West Nile virus)	EC50 [1]	EC50 (Vaccinia virus)	EC50 (Human orthopneumovirus)	CC50 at 96 h [2]	CC50 at 72 h [3]	EC50 (Enterovirus C)	Ratio EC50 (Yellow fever virus [4])	EC50 [5]	selectivity ratio [6]	EC50 [7]	EC50 (Human alphaherpesvirus 1)	EC50 [8]	EC50 (dengue virus type 2)	EC50 (Yellow fever virus [9])	EC50 [10]	CC50 at 72 h [11]	CC50 [12]	selectivity ratio [13]	CC50 at 120 h [15]	further results
NS(=O)(=O)c1ccc(N2N=C(c3ccc(OCc4ccccc4)cc3)CC2c2ccc(Cl)cc2)cc1 (stereo not given)	> 15 µM	> 16 µM	> 82 µM	> 82 µM	70 µM	15 to 16 µM	> 82 µM	10	> 82 µM	7.9	> 70 µM	> 82 µM	4.5 µM	> 15 µM	1.9 µM	> 82 µM	16 µM	82 µM	3.6	–	–
Cc1ccc(C2CC(c3ccc(OCc4ccccc4)cc3)=NN2c2ccc(S(N)(=O)=O)cc2)cc1 (stereo not given)	> 36 µM	> 32 µM	> 100 µM	> 100 µM	35 µM	32 to 36 µM	> 100 µM	10	> 100 µM	20	> 35 µM	> 100 µM	2.5 µM	> 36 µM	1.8 µM	13 µM	80 µM	100 µM	32	–	selectivity ratio [14]: 7.7
NS(=O)(=O)c1ccc(N2N=C(c3ccc(OCc4ccccc4)cc3)CC2c2cccc(Cl)c2)cc1 (stereo not given)	> 45 µM	> 47 µM	> 85 µM	> 85 µM	36 µM	45 to 47 µM	> 85 µM	10	> 85 µM	22.5	11 µM	> 85 µM	5.5 µM	> 45 µM	2 µM	> 85 µM	40 µM	85 µM	7.3	–	–
NS(=O)(=O)c1ccc(N2N=C(c3ccc(OCc4ccccc4)cc3)CC2c2cccc(F)c2)cc1 (stereo not given)	> 11 µM	> 9 µM	> 90 µM	> 25 µM	65 µM	9 to 11 µM	> 90 µM	10	> 90 µM	5.5	> 65 µM	> 90 µM	10 µM	> 11 µM	2 µM	8.5 µM	15 µM	90 µM	1.5	25 µM	selectivity ratio [14]: 10.6
Cc1ccccc1C1CC(c2ccc(Oc3ccccc3)cc2)=NN1c1ccc(S(N)(=O)=O)cc1 (stereo not given)	> 8 µM	> 7 µM	> 90 µM	> 14 µM	36 µM	7 to 8 µM	> 90 µM	10	> 90 µM	3.6	13 µM	> 90 µM	> 16 µM	> 8 µM	2.2 µM	> 90 µM	16 µM	90 µM	–	14 µM	–
Cc1cccc(C2CC(c3ccc(OCc4ccccc4)cc3)=NN2c2ccc(S(N)(=O)=O)cc2)c1 (stereo not given)	> 9 µM	> 8 µM	> 100 µM	> 100 µM	44 µM	8 to 9 µM	> 100 µM	10	> 100 µM	5	> 44 µM	> 100 µM	12.5 µM	> 9 µM	1.8 µM	8 µM	56 µM	100 µM	4.5	–	selectivity ratio [14]: 12.5
Cc1ccc(C2CC(c3ccc(Oc4ccccc4)cc3)=NN2c2ccc(S(N)(=O)=O)cc2)cc1 (stereo not given)	> 9 µM	> 8 µM	> 86 µM	> 20 µM	7.2 µM	8 to 9 µM	> 86 µM	10	> 86 µM	5	> 7.2 µM	> 86 µM	> 21 µM	> 9 µM	1.8 µM	> 86 µM	21 µM	86 µM	–	20 µM	–
NS(=O)(=O)c1ccc(N2N=C(c3ccc(OCc4ccccc4)cc3)CC2c2ccccc2Cl)cc1 (stereo not given)	> 12 µM	> 12 µM	> 92 µM	> 92 µM	26 µM	12 µM	> 92 µM	10	> 92 µM	6.3	> 26 µM	> 92 µM	7.5 µM	> 12 µM	1.9 µM	> 92 µM	52 µM	92 µM	6.9	–	–
Cc1cccc(C2CC(c3ccc(Oc4ccccc4)cc3)=NN2c2ccc(S(N)(=O)=O)cc2)c1 (stereo not given)	> 9 µM	> 8 µM	> 81 µM	> 14 µM	35 µM	8 to 9 µM	> 81 µM	10	> 81 µM	5	> 35 µM	> 81 µM	> 6 µM	> 9 µM	1.8 µM	> 81 µM	6 µM	81 µM	–	14 µM	–
NS(=O)(=O)c1ccc(N2N=C(c3ccc(Oc4ccccc4)cc3)CC2c2ccccc2)cc1 (stereo not given)	> 13 µM	> 11 µM	> 85 µM	> 35 µM	42 µM	11 to 13 µM	> 85 µM	10	> 85 µM	6.2	13 µM	> 85 µM	> 5 µM	> 13 µM	2.1 µM	3.5 µM	5 µM	85 µM	–	35 µM	selectivity ratio [14]: 24.3
